Measurements as given in ChEMBL document CHEMBL5055621, “Synthesis and Characterization of the Novel Rodent-Active and CNS-Penetrant P2X7 Receptor Antagonist Lu AF27139” (J Med Chem, 2021).
pIC50, pKi: −log10 of the molar value.

Legend:
P2X purinoceptor 7 [1] = target: T1, P2X purinoceptor 7 (Mus musculus, UniProt Q9Z1M0); test: Antagonist activity at mouse P2X7 receptor expressed in HEK293 cells assessed as inhibition of BzATP-induced calcium-flux measured after 60 mins by FLIPR analysis; type: cell-based
T1 sequence (Q9Z1M0 whole entry): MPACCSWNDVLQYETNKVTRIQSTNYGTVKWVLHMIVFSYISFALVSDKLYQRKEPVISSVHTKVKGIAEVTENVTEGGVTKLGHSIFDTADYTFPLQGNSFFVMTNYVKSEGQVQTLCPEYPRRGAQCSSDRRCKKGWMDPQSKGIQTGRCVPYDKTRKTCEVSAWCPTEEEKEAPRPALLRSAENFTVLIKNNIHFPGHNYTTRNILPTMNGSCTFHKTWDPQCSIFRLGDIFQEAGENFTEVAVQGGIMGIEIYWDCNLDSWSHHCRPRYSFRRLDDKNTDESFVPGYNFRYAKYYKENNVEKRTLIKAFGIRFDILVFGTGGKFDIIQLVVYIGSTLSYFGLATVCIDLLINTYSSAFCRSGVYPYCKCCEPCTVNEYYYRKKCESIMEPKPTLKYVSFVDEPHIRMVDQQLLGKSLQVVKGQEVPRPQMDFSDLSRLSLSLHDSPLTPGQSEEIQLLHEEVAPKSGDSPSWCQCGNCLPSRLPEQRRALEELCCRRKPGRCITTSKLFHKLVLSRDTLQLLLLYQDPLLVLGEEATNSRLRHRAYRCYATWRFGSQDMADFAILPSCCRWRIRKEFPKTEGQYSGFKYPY
Summary of the method: (§1)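 Stable rat or mouse P2X7 HEK293 cells in HBSS/20 mM HEPES/2.5 mM probenecid/0.05% BSA, pH 7.4, were loaded with Fluo-4 NW (37 °C 30 min, RT 30 min). After 30 min at RT, calcium fluorescence was read by FLIPR; n ≥ 3.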

P2X purinoceptor 7 [2] = target: T2, P2X purinoceptor 7 (Rattus norvegicus, UniProt Q64663); test: Displacement of [3H]-A-804598 from rat P2X7 receptor expressed in HEK293 cell membrane by in vitro binding assay; type: cell membranes
T2 sequence (Q64663 whole entry): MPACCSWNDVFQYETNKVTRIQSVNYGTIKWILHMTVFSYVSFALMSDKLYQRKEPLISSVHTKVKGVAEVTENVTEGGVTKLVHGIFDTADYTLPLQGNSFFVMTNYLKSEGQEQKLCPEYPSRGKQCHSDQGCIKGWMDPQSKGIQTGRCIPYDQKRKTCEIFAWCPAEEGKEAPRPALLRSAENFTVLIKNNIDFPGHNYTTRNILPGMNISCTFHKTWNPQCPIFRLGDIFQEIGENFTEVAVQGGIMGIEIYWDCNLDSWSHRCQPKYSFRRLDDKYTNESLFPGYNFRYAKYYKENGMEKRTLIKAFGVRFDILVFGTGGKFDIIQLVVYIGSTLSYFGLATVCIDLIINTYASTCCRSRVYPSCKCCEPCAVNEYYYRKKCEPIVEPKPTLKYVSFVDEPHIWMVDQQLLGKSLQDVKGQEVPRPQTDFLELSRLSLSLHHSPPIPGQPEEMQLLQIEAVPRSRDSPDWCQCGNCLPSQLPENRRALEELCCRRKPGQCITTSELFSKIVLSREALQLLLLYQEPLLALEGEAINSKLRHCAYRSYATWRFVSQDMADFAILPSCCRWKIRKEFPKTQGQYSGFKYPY

[3] = Efflux ratio of permeability across basolateral to apical side over apical to basolateral side in MDCK2-MDR1 cells; type: ADME, cell-based, Canis lupus familiaris; settings: dog, MDCK-MDR1
Summary of the method: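 MDR1-MDCK monolayers; permeability measured in both A-to-B and B-to-A directions, in triplicate. Efflux ratio taken as B:A over A:B permeation.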

in vitro [4] = settings: human, liver microsomes
P2X purinoceptor 7 [5] = target: T3, P2X purinoceptor 7 (Homo sapiens, UniProt Q99572); test: Displacement of [3H]-A-804598 from human P2X7 receptor expressed in HEK293 cell membrane by in vitro binding assay; type: cell membranes
T3 sequence (Q99572 whole entry): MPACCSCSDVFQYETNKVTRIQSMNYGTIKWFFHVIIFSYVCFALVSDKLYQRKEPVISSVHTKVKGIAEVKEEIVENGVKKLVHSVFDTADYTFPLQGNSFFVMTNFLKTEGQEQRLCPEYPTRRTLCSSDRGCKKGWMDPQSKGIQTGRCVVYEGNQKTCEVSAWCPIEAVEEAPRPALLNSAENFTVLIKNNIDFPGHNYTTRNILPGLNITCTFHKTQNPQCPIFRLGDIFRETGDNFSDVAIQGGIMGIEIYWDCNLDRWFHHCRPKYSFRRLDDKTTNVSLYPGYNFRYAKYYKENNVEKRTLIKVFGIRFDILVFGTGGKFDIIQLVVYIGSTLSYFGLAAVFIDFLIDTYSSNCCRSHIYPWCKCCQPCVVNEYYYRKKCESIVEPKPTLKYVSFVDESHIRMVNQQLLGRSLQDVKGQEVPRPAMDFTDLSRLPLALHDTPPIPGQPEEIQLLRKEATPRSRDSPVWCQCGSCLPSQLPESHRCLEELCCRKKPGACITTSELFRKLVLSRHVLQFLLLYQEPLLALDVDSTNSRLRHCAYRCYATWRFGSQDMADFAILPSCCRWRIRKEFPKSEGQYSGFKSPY

in vitro [6] = settings: rat, liver microsomes
[7] = Apparent permeability across apical to basolateral side in MDCK-MDR1 cells by LC-MS/MS analysis; settings: dog
P2X purinoceptor 7 [8] = target: T3, P2X purinoceptor 7; test: Antagonist activity at human P2X7 receptor expressed in HEK293 cells assessed as inhibition of BzATP-induced calcium-flux measured after 60 mins by FLIPR analysis; type: cell-based
P2X purinoceptor 7 [9] = target: T2, P2X purinoceptor 7; test: Antagonist activity at rat P2X7 receptor expressed in HEK293 cells assessed as inhibition of BzATP-induced calcium-flux measured after 60 mins by FLIPR analysis; type: cell-based; summary of the method: as §1
THP-1 = test: Antiinflammatory activity against human THP-1 cells assessed as reduction in LPS and BzATP-induced IL-1beta release measured after 50 mins by microplate reader; type: functional, cell-based; settings: THP-1, 50 min
Summary of the method: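 THP-1 cells were differentiated with IFN-γ 10 ng/mL for 48 h and primed with LPS (100 ng/mL final) for 3.5 h at 10k cells/well. Compound was added for 20 min, then BzATP (1 mM final) for 30 min at 37 °C. Supernatant IL-1β was read by human AlphaLISA.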

P2X purinoceptor 7 [10] = target: T1, P2X purinoceptor 7; test: Displacement of [3H]-A-804598 from mouse P2X7 receptor expressed in HEK293 cell membrane by in vitro binding assay; type: cell membranes

pIC50 (P2X purinoceptor 7 [1])	pKi (P2X purinoceptor 7 [2])	efflux ratio [3]	CLint scaled at 1 h, 1 µM (in vitro [4])	pKi (P2X purinoceptor 7 [5])	CLint scaled at 1 h, 1 µM (in vitro [6])	Papp A:B [7]	pIC50 (P2X purinoceptor 7 [8])	pIC50 (P2X purinoceptor 7 [9])	pIC50 (THP-1)	pKi (P2X purinoceptor 7 [10])	Compound
5.77	6.89	17	20 mL/min/kg	7.82	43.3 mL/min/kg	0.7 ×10⁻⁶ cm/s	8.46	8.36	–	–	O=C(NCC12CC3CC(CC(C3)C1)C2)c1cc(CCCNCCCO)ccc1Cl [AZD9056]
5.64	6.29	0.72	5 mL/min/kg	8.24	16.7 mL/min/kg	20 ×10⁻⁶ cm/s	7.70	5.72	–	–	CN1C(=O)CC[C@H]1C(=O)NCc1cccc(C(F)(F)F)c1Cl [GSK1482160]
6.52	7.80	0.77	75 mL/min/kg	8.13	417 mL/min/kg	40 ×10⁻⁶ cm/s	7.24	7.15	6.85	7.32	FC(F)(F)c1cccc(-c2nnnn2Cc2cccnc2)c1Cl
–	–	–	–	–	–	–	–	7.02	–	–	O=C(NC[C@@H](c1ccc(Cl)cc1)N1CCOCC1)c1sc(-c2ncccn2)nc1C(F)(F)F
9.19	7.01	1.1	283 mL/min/kg	–	433 mL/min/kg	11 ×10⁻⁶ cm/s	7.46	8.33	–	–	O=C(NCC1(N2CCN(c3ccccc3)CC2)CCOCC1)c1cccnc1Sc1ccccc1
6.49	–	0.83	26.7 mL/min/kg	8.25	85 mL/min/kg	25 ×10⁻⁶ cm/s	8.26	6.59	7.57	7.00	O=C(Cc1cccc(C(F)(F)F)c1Cl)NC1COc2ncccc21 (stereo not given)
5.54	6.70	–	16.7 mL/min/kg	7.17	767 mL/min/kg	–	5.68	6.04	–	–	Clc1cccc(-c2nnnn2Cc2cccnc2)c1Cl
6.60	–	–	–	6.89	–	0.2 ×10⁻⁶ cm/s	7.09	–	–	–	COc1ccc(CC(=O)NC(N/C(=N/C#N)Nc2cccc3ncccc23)C(C)(C)C)cc1OC (stereo not given)
< 5.00	5.32	–	7.83 mL/min/kg	–	53.3 mL/min/kg	18 ×10⁻⁶ cm/s	–	5.26	–	–	O=C(NCC1(O)CCC(F)(F)CC1)c1cc(-c2ncc(F)cn2)ccc1Cl
–	8.41	–	23.3 mL/min/kg	–	71.7 mL/min/kg	9.3 ×10⁻⁶ cm/s	–	8.21	7.82	–	C[C@H](N/C(=N/C#N)Nc1cccc2ncccc12)c1ccccc1
6.18	–	–	–	–	–	0.6 ×10⁻⁶ cm/s	9.12	6.33	–	–	COC[C@H](O)Cn1c(=O)cnn(-c2ccc(Cl)c(C(=O)NCC3(O)CCCCCC3)c2)c1=O [CE-224535]

Compound	pIC50 (P2X purinoceptor 7 [1])	pKi (P2X purinoceptor 7 [2])	efflux ratio [3]	CLint scaled at 1 h, 1 µM (in vitro [4])	pKi (P2X purinoceptor 7 [5])	CLint scaled at 1 h, 1 µM (in vitro [6])	Papp A:B [7]	pIC50 (P2X purinoceptor 7 [8])	pIC50 (P2X purinoceptor 7 [9])	pIC50 (THP-1)	pKi (P2X purinoceptor 7 [10])
O=C(NCC1CCCCCC1)c1cn(CCO)c2ccccc12	6.62	–	0.7	883 mL/min/kg	–	533 mL/min/kg	5.9 ×10⁻⁶ cm/s	7.14	5.82	–	–
CN1CCc2c(cccc2C(=O)NCC2(N3CCN(c4ccccc4)CC3)CCCCC2)C1	–	–	1.1	–	–	200 mL/min/kg	0.25 ×10⁻⁶ cm/s	–	–	–	–
